Experimental findings from ChEMBL document CHEMBL1151684, “Synthesis and antitumoral activity of novel 3-(2-substituted-1,3,4-oxadiazol-5-yl) and 3-(5-substituted-1,2,4-triazol-3-yl) beta-carboline derivatives” (2008) are described below.

Assay type in all cases: functional
Test [1] deals with 786-0. The test is described as follows: Growth inhibition of human 786-0 cells after 48 hrs by sulforhodamine B assay. The following applies: 786-0, 48 h. Summed up:
(§1)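 Sulforhodamine B colorimetric assay following the NCI standard protocol, with doxorubicin as positive control. Each compound was tested at four concentrations in 10-fold dilutions (0.25 to 250). GI50, the concentration giving 50% growth reduction versus untreated control cells, was derived from dose–response curves.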
In general terms: The SRB assay estimates cell density from bound dye.

Test [2] relates to MCF7. The test is described as follows: Growth inhibition of human MCF7 cells after 48 hrs by sulforhodamine B assay. Particulars: MCF7, 48 h. Summed up:
as §1

Test [3] relates to UACC-62. The test is described as follows: Growth inhibition of human UACC-62 cells after 48 hrs by sulforhodamine B assay. The following applies: UACC-62, 48 h. Summed up: as §1
Test [4] can be described thus: Growth inhibition of human NCI-460 cells after 48 hrs by sulforhodamine B assay. Particulars: NCI-460, 48 h. The method in brief: as §1
In test [5] the test system is OVCAR. The test is described as follows: Growth inhibition of human OVCAR cells after 48 hrs by sulforhodamine B assay. The method in brief:
as §1

The subject of test [6] is HT-29. The test is described as follows: Growth inhibition of human HT-29 cells after 48 hrs by sulforhodamine B assay. Particulars: HT-29, 48 h. The method in brief: as §1
The test system of test [7] is K562. The test is described as follows: Growth inhibition of human K-562 cells after 48 hrs by sulforhodamine B assay. Particulars: K562, 48 h. Summed up: as §1
Test [8] can be described thus: Growth inhibition of human PCO3 cells after 48 hrs by sulforhodamine B assay. Particulars: PCO3, 48 h. The method in brief: as §1

Consider `S=c1[nH]nc(-c2cc3c([nH]c4ccccc43)c(-c3ccccc3)n2)o1`, for which the concentration for 50% growth inhibition (GI50) (usually the concentration that inhibits growth by half) in test [1] is 27.9 µM; in test [2], 25.5 µM; in test [3], greater than 100 µM; in test [4], 20.6 µM; in test [5] it was 31.8 µM; in test [6] it was 25.5 µM. Also, the concentration for 50% growth inhibition (GI50) in test [7] came out at 15.3 µM; in test [8], 25.5 µM. In addition, the TGI in test [1], in test [2], in test [3], in test [4], in test [5] and in test [6] was greater than 100 µM throughout. Besides, the results for the TGI in test [7] and in test [8] were 54.4 µM and greater than 100 µM, respectively. The same molecule came in with an LC50 (concentration causing 50% net cell kill) in test [7] greater than 100 µM.
As for `CSc1nnc(-c2cc3c([nH]c4ccccc43)c(-c3ccccc3Cl)n2)o1`, the GI50 is 48.6 µM in test [1]; 16.8 µM in test [2]; 15.2 µM in test [3]; 1.64 µM in test [4]; 0.01 µM in test [5]; 8.02 µM in test [6]. The results for the GI50 in test [7] and in test [8] were 0.17 µM and 1.03 µM, respectively. Moreover, the TGI (as a rule, the concentration at which net growth stops) in test [1] is greater than 100 µM; in test [2] it was 51.9 µM; in test [3] it was greater than 100 µM; in test [4] it was 4.2 µM; in test [5], 0.1 µM; in test [6], 99.6 µM. Moreover, the TGI in test [7] came out at 68.4 µM; in test [8] it was 3.8 µM. For the same molecule, the values for the LC50 (concentration killing 50% of cells) in test [2] and in test [8] were greater than 100 µM and 73.5 µM, respectively. This molecule also showed an LC50 (concentration for 50% net cell kill) in test [4] greater than 100 µM. In test [5], this molecule returned an LC50 (concentration killing 50% of the cells, NCI protocol) of 10.1 µM. This molecule displayed an LC50 (concentration killing 50% of the cells present at the start) in test [6] greater than 100 µM. In test [7], this molecule returned an LC50 (concentration causing 50% net cell kill) greater than 100 µM.
For `O=[N+]([O-])c1cccc(-c2nc(-c3n[nH]c(=S)o3)cc3c2[nH]c2ccccc23)c1`, the concentration for 50% growth inhibition (GI50) in test [1] was found to be 32.4 µM; in test [2] it was 27.9 µM; in test [3], 24.1 µM; in test [4] it was 73.4 µM; in test [5], 22.3 µM; in test [6] it was 27.9 µM. Besides, the GI50 in test [7] amounted to 11 µM; in test [8] it was 12.2 µM. In addition, the TGI in test [1], in test [2], in test [3], in test [4], in test [5] and in test [6] was greater than 100 µM throughout. Further, the TGI in test [7] was determined as 86.7 µM; in test [8], 35.7 µM. Moreover, in test [7], the LC50 (concentration causing 50% net cell kill) was greater than 100 µM. In test [8], the LC50 (concentration killing 50% of cells) was greater than 100 µM.
In the case of `O=[N+]([O-])c1ccc(-c2nc(-c3n[nH]c(=S)o3)cc3c2[nH]c2ccccc23)cc1`, the 50% growth inhibitory concentration (GI50) was 73.1 µM in test [1]; 27.6 µM in test [2]; 38 µM in test [3]; greater than 100 µM in test [4]; greater than 100 µM in test [5]; 31.3 µM in test [6]. In addition, the GI50 in test [7] worked out at 46.7 µM; in test [8], 26 µM. The TGI in test [1], in test [2], in test [3], in test [4], in test [5] and in test [6] was greater than 100 µM throughout. Moreover, the TGI in test [7] is greater than 100 µM; in test [8] it was 99.2 µM. This molecule displayed an LC50 (concentration killing 50% of cells) in test [8] greater than 100 µM.
Regarding `CSc1nnc(-c2cc3c([nH]c4ccccc43)c(-c3ccc([N+](=O)[O-])cc3)n2)o1`, the GI50 in test [1], in test [2], in test [3], in test [4], in test [5] and in test [6] was greater than 100 µM throughout. Besides, the GI50 in test [7] and in test [8] was greater than 100 µM each time.
As for `S=c1[nH]nc(-c2cc3c([nH]c4ccccc43)c(-c3ccccc3Cl)n2)o1`, the GI50 in test [1] stood at 27.9 µM; in test [2] it was 26.9 µM; in test [3], 18.1 µM; in test [4], 20.8 µM; in test [5], 45.9 µM; in test [6], 17.4 µM. The values for the GI50 in test [7] and in test [8] were 20.3 µM and 21.4 µM, respectively. Moreover, the TGI in test [1] is greater than 100 µM; in test [2], greater than 100 µM; in test [3], 80.1 µM; in test [4] it was greater than 100 µM; in test [5], greater than 100 µM; in test [6], greater than 100 µM. In addition, the figures for the concentration for total growth inhibition (TGI) in test [7] and in test [8] were 74 µM and greater than 100 µM, respectively. In addition, in test [3], the LC50 (concentration killing 50% of cells, NCI protocol) was greater than 100 µM. The molecule further came in with an LC50 (concentration causing 50% net cell kill) in test [7] greater than 100 µM.
Take `COc1ccc(-c2nc(-c3n[nH]c(=S)[nH]3)cc3c2[nH]c2ccccc23)cc1`: the GI50 in test [1] is 7.48 µM; in test [2] it was greater than 100 µM; in test [3], 66.8 µM; in test [4], 0.1 µM; in test [5], greater than 100 µM; in test [6] it was greater than 100 µM. The GI50 in test [7] and in test [8] was greater than 100 µM in each case.
For the molecule `CN(C)c1ccc(-c2nc(-c3n[nH]c(=S)o3)cc3c2[nH]c2ccccc23)cc1`, the GI50 in test [1] was determined as 14.7 µM; in test [2], 18.8 µM; in test [3], 23.8 µM; in test [4] it was 19.1 µM; in test [5], 14.7 µM; in test [6], 40.5 µM. Moreover, the values for the GI50 in test [7] and in test [8] were 9.55 µM and 14.7 µM, respectively.
Turning to `COc1ccc(-c2nc(-c3nnc(SC)o3)cc3c2[nH]c2ccccc23)cc1`, the GI50 in test [1] was greater than 100 µM; in test [2], 31.2 µM; in test [3], 29.1 µM; in test [4], 1.28 µM; in test [5], 2.13 µM; in test [6], greater than 100 µM. The GI50 in test [7] was 0.18 µM; in test [8] it was greater than 100 µM. For the same molecule, the TGI in test [1] is greater than 100 µM; in test [2] it was greater than 100 µM; in test [3], greater than 100 µM; in test [4], 56.6 µM; in test [5] it was greater than 100 µM; in test [6], greater than 100 µM. Besides, the TGI in test [7] and in test [8] was greater than 100 µM throughout. In test [4], this molecule yielded an LC50 (concentration for 50% net cell kill) greater than 100 µM.
As for `Nn1c(-c2cc3c([nH]c4ccccc43)c(-c3ccc(O)cc3)n2)n[nH]c1=S`, the GI50 in test [1] is 0.26 µM; in test [2], 61.2 µM; in test [3], 22.5 µM; in test [4], 0.15 µM; in test [5], 27.5 µM; in test [6] it was 34 µM. In addition, the GI50 in test [7] is 29.9 µM; in test [8] it was 25.5 µM. The total growth inhibition concentration (TGI) in test [1] is 94.1 µM; in test [2], greater than 100 µM; in test [3], greater than 100 µM; in test [4], 12.2 µM; in test [5] it was 98.4 µM; in test [6] it was greater than 100 µM. In addition, the TGI in test [7] and in test [8] was greater than 100 µM throughout. The CC50 in test [1] (read-out: LC50 (the source's name)) is greater than 100 µM. Also, in test [5], the LC50 (concentration killing 50% of the cells, NCI protocol) was greater than 100 µM.
